# Where “and” joins values, the source holds several entries; their conditions need not be identical. Identical values can stand only once.
# Columns and labels:
# [1] = target: Sodium-dependent dopamine transporter; assay: In vitro affinity for dopamine transporter in Rhesus (Macaca mulatta) or Cynomolgus (Macaca fasicularis) monkey striata using [3H]WIN-35428 displacement.
# Summary of the method: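 Caudate-putamen membranes homogenized in ice-cold 50 mM Tris-HCl pH 7.4 and washed by centrifugation. Competition with fixed [3H]WIN 35,428 (0.3 nM) at 4 mg original wet tissue/mL in 50 mM Tris-HCl with 100 mM NaCl. Incubated 2 h at 0-4 °C, filtered on GF/B presoaked in 0.1% BSA, scintillation counting. Triplicate, 2-3 brains; IC50.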
# [2] = target: Sodium-dependent serotonin transporter; assay: In vitro affinity for serotonin transporter in Rhesus (Macaca mulatta) or Cynomolgus (Macaca fasicularis) monkey striata using [3H]citalopram displacement.
# Summary of the method: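 Cynomolgus or rhesus caudate-putamen homogenised in ice-cold 50 mM Tris-HCl, pH 7.4, and washed by centrifugation. Membranes (4 mg original wet weight/mL) were incubated with 1 nM [3H]citalopram and a range of test drug concentrations in buffer with 100 mM NaCl, 2 h at 0–4 °C.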
SMILES,IC50 [1],IC50 [2] [µM]
"CCC(=O)C1C(c2ccc(F)cc2)CC2CCC1N2CCCN1CC[S][Re]2(=[O])[S]CC[N]2C(=O)C1 [(1R,12S) -N-[ (2-( (3'-N-propyl-3''alpha-(4-fluorophenyl)tropane-2''beta-propionyl) (2-mercaptoethyl)amino) -2-aminoethanethiolato]rhenium(v)oxide]",0.003 µM and 0.0059 µM and 0.0015 µM,
COC(=O)C1C(c2ccc(F)cc2)CC2CCC1N2CCCN1CC[S][Re]2(=[O])[S]CC[N]2C(=O)C1 (stereo not drawn) [Diastereiosomer of [N-[2-[(3'-N'-Propyl-3''beta-(4-fluorophenyl)tropane-2''beta-carboxylic acid methyl ester)(2-mercaptoethyl)amino]acetyl]-2-aminoethanethiolato]rhenium(V) oxide],0.0038 µM and 0.0029 µM,
"CCC(=O)C1=C(c2ccc(Cl)c(Cl)c2)CC2CCC1N2CCCN1CC[S][Re]2(=[O])[S]CC[N]2C(=O)C1 (stereo not drawn) [N-[ (2-( (3'-N-propyl-(1''R) -3''-(3,4-dichlorophenyl)trop-2''-ene-2''--1-propanoyl) (2-mercaptoethyl)amino)acetyl) -2-aminoethanethiolato)rhenium(V) oxide]",1.2 µM,2
"COC(=O)C1=C(c2ccc(Cl)c(Cl)c2)CC2CCC1N2CCCN1CC[S][Re]2(=[O])[S]CC[N]2C(=O)C1 (stereo not drawn) [N-[ (2-( (3'-N-propyl-(1''R) -3''-(3,4-dichlorophenyl)trop-2''-ene-2''--carbomethoxy) (2-mercaptoethyl)amino)acetyl) -2-aminoethanethiolato)rhenium(V) oxide]",0.06 µM,1.69
CCC(=O)C1=C(c2ccc(F)cc2)CC2CCC1N2CCCN1CC[S][Re]2(=[O])[S]CC[N]2C(=O)C1 (stereo not drawn) [N-[ (2-( (3'-N-propyl-(1''R) -3''-(4-flurophenyl)trop-2''-ene-2''--1-propanoyl) (2-mercaptoethyl)amino)acetyl) -2-aminoethanethiolato)rhenium(V) oxide],0.66 µM,2.1
"CCC(=O)C1C(c2ccc(Cl)c(Cl)c2)CC2CCC1N2CCCN1CC[S][Re]2(=[O])[S]CC[N]2C(=O)C1 (stereo not drawn) [N-[ (2-( (3'-N-propyl-(1''R) -3''beta-(3,4-dichlorophenyl)tropane-2''-beta-1-propanoyl) (2-mercaptoethyl)amino)acetyl) -2-aminoethanethiolato)rhenium(V) oxide]",0.005 µM and 0.0053 µM,0.337
COC(=O)C1=C(c2ccc(F)cc2)CC2CCC1N2CCCN1CC[S][Re]2(=[O])[S]CC[N]2C(=O)C1 (stereo not drawn) [N-[ (2-( (3'-N-propyl-(1''R) -3''beta-(4-fluorophenyl)trop-2''-ene-2''--carbomethoxy) (2-mercaptoethyl)amino)acetyl) -2-aminoethanethiolato)rhenium(V) oxide],3.5 µM,4
COC(=O)C1=C(c2ccc3ccccc3c2)CC2CCC1N2CCCN1CC[S][Re]2(=[O])[S]CC[N]2C(=O)C1 (configuration not stated) [O-1185],0.0634 µM,0.964
COC(=O)C1C(c2ccc3ccccc3c2)CC2CCC1N2CCCN1CC[S][Re]2(=[O])[S]CC[N]2C(=O)C1 (configuration not stated) [O-2130],0.004 µM and 0.00364 µM,0.12
"COC(=O)C1C(c2ccc(Cl)c(Cl)c2)CC2CCC1N2CCC[N+]12CC[S][Re]13(=[O])[S]CC[N]3C(=O)C2 (stereo not drawn) [[N-[2-[(3'-N'-Propyl-3''beta-(3,4-dichlorophenyl)tropane-2''beta-carboxylic acid methyl ester)(2-mercaptoethyl)amino]acetyl]-2-aminoethanethiolato]rhenium(V) oxide]",,0.639

# Reference: BindingDB's records for doi:10.1021/jm0301484 (Organix, 2003)
